Published values gathered from unrelated publications.
Compare with care: the assays were run in different laboratories.
Observed: metabolic stability

SMILES | host | matrix | tested at | pH | notes | half-life [min]
O=S(=O)(Nc1cccc(-c2nnn[nH]2)c1)c1cc(C(F)(F)F)ccc1C(F)(F)F | mouse | liver microsomes | – | – | – | 35
CCCCOC(=O)NS(=O)(=O)c1sc(CC(C)C)cc1-c1ccc2c(c1)CN(C(C)=O)C2 | mouse | liver microsomes | 1 µM | pH 7.4 | – | 1.8
CC(C)Oc1cccc(-c2cnc(N3CCC(C(N)=O)CC3)s2)c1 | mouse | liver microsomes | 1 µM | – | – | > 30
CCOC(=O)C1=C(C)N/C(=C/c2cc(C)n(-c3ccc(Cl)cc3)c2C)C1=O | mouse | liver microsomes | 1 µM | – | – | 24
CNC(=O)[C@H](Cc1c[nH]cn1)NC(=O)CN(CCCc1ccccc1)CC(=O)O | male mouse | liver microsomes | 1 µM | pH 7.4 | – | > 40
N=c1c2c(-c3ccccc3)c(-c3ccccc3)n(CCc3ccccc3)c2ncn1[C@H]1CC[C@H](O)CC1 | male CD-1 mouse | liver microsomes | 1 µM | pH 7.4 | – | > 120
COc1ccc2cc(C(=O)Nc3ccc4c(c3)CN(C3CCC(=O)NC3=O)C4=O)ccc2c1 (stereo not drawn) | mouse | liver microsomes | 2 µM | – | – | 180
O=c1ccc2ccccc2o1 | mouse | liver microsomes | 50 µM | pH 7.4 | – | 72
CO[C@@H](C[C@H]1C(C)=CC[C@@H]2[C@]3(C)C[C@H](O[C@@H]4O[C@@H](C)[C@H](OC(=O)c5cccc(O)c5)[C@@H](O[C@@H]5O[C@H](CO)[C@@H](O)[C@H](O)[C@H]5NC(C)=O)[C@H]4O)[C@@H](O)C(C)(C)[C@H]3CC[C@]21C)[C@H](N)C(=O)O.O=C(O)C(F)(F)F | mouse | hepatocytes | 1 µM | – | – | 296
Fc1ccc([C@@H]2CCNC[C@H]2COc2ccc3c(c2)OCO3)cc1 | CD-1 mouse | liver microsomes | 1 µM | pH 7.4 | – | 24
O=S(=O)(Nc1cccc(-c2nnn[nH]2)c1)c1ccc(C(F)(F)F)c(F)c1 | mouse | liver microsomes | – | – | – | 174
CC(C)(C)C[C@@H]1N[C@@H](C(=O)N[C@H]2C[C@](C)(O)C2)[C@H](c2cccc(Cl)c2F)[C@]12C(=O)Nc1cc(Cl)ccc12 | mouse | liver microsomes | – | – | – | > 60
COc1ccc(NC(=O)[C@H]2c3ccccc3C(=O)N(CC(C)C)[C@@H]2c2cccs2)cc1Cl (racemic) | female CD-1 mouse | liver microsomes | 80 nM | pH 7.4 | – | < 30
CC[C@@H]1C=CC(=O)O[C@@H]1C[C@@H](O)[C@H](C)[C@H](OC)[C@@H](C)Cc1ccc(F)cc1 | mouse | liver microsomes | – | – | – | < 2.3
COc1cc2[nH]c(C#N)cc2c(C)c1CN1CCC(Nc2ncnc3sc(CC(F)(F)F)cc23)CC1 | CD-1 mouse | liver microsomes | 1 µM | pH 7.4 | – | > 30
CCOC(=O)C1=C(C)N/C(=C/c2cc(C)n(-c3ccc(N4CCOCC4)cc3)c2C)C1=O | mouse | liver microsomes | 1 µM | – | – | 57
CCOC(=O)NS(=O)(=O)c1sc(CC(C)C)cc1-c1ccc2c(c1)CN(C(C)=O)C2 | mouse | liver microsomes | 1 µM | pH 7.4 | – | 21
O=C(CC1Cc2ccccc2C1)N[C@H](CN1CCCC1)[C@H](O)c1ccc2c(c1)OCCO2 | mouse | liver microsomes | – | – | – | 2.5
C=CC(=O)Nc1cc(F)c(N2CCC[C@@H](Nc3ncc(Cl)c(-c4c[nH]c5ccccc45)n3)C2)cc1C | mouse | liver microsomes | – | – | – | 3.9
CC1=C(C(=O)O)C(=O)/C(=C\c2cc(C)n(-c3ccccc3C(F)(F)F)c2C)N1 | mouse | liver microsomes | 1 µM | – | – | 79
C/C(=N\OCCN)c1cccc(C(C)(C)NC(=O)Nc2ccc(Cl)c([N+](=O)[O-])c2)c1 | mouse | liver microsomes | – | – | – | > 120
Cc1ccc(S(=O)(=O)Nc2cccc(-c3nnn[nH]3)c2)cc1C(F)(F)F | mouse | liver microsomes | – | – | – | 38
C=CC(=O)Nc1ccc(N2CCC[C@@H](Nc3ncc(Cl)c(-c4c[nH]c5ccccc45)n3)C2)cc1 | mouse | liver microsomes | – | – | – | 7.2
CCS(=O)(=O)Nc1ccc(OCCOCCOCCOCCOc2ccc(NS(=O)(=O)CC)cc2-c2cn(C)c(=O)c3ccccc23)c(-c2cn(C)c(=O)c3ccccc23)c1 | mouse | liver microsomes | – | – | – | < 2.3
O=C(Nc1ccccc1)C1CCN(c2ncc(-c3ccc4c(c3)OCCCO4)s2)CC1 | mouse | liver microsomes | 1 µM | – | – | < 10
CC[C@@H]1C=CC(=O)O[C@@H]1C[C@@H](O)[C@H](C)[C@H](OC)[C@@H](C)Cc1ccccc1 | mouse | liver microsomes | – | – | – | 4.4
CN1CCC(Cc2cccc(CNC3(c4ccc(F)cc4)CCCC3)c2)CC1(C)C (racemic) | mouse | liver microsomes | 4.6 µM | pH 7.5 | – | ~60

SMILES | host | matrix | tested at | pH | notes | half-life [min]
CNC(=O)[C@H](Cc1c[nH]cn1)NC(=O)CN(CC(=O)O)Cc1ccccc1 | male mouse | liver microsomes | 1 µM | pH 7.4 | – | > 40
CCOc1c(O)cc(Br)c2c1CN1CCc3cc(OCC(F)F)c(O)cc3[C@@H]1C2 | mouse | liver S9 | 2 µM | pH 7.4 | – | 9.63
CCCCOC(=O)NS(=O)(=O)c1sc(CC(C)C)cc1-c1ccc(OC(F)(F)F)c(Cn2ccnc2)c1 | mouse | liver microsomes | 1 µM | pH 7.4 | – | 103
O=S(=O)(Nc1cccc(-c2nnn[nH]2)c1)c1ccc(Cl)c(Cl)c1Cl | mouse | liver microsomes | – | – | – | 192
Fc1ccc2nc(Cc3c[nH]c4c(F)cccc34)[nH]c2c1 | mouse | liver microsomes | – | pH 7.4 | – | 7.2
N=C(N)N1CC=C(c2coc(C(=O)Nc3ccc(C4=CCN(C(=N)N)CC4)c(F)c3)c2)CC1 | CD-1 mouse | liver microsomes | 1 µM | – | – | > 60
CN1CC(Cc2cccc(CNC3(c4ccc(F)cc4)CCCC3)c2)C1 | mouse | liver microsomes | 4.6 µM | pH 7.5 | – | ~60
Cc1noc([C@H](Cc2c[nH]cn2)NC(=O)CN(CCCc2ccccc2)CC(=O)O)n1 | male mouse | liver microsomes | 1 µM | pH 7.4 | – | > 40
O=C(N[C@H](Cc1c[nH]c2ccccc12)C(=O)Nc1ccncc1)c1ccc(-c2ccc(F)c(F)c2)cc1F | mouse | liver microsomes | – | – | – | 39
C=CC(=O)Nc1cccc(-n2nc3c(=O)[nH]nc(N)c3c2-c2oc3ccc(C)cc3c2C)c1 | nude mouse | blood | 1 µM | – | whole blood | 134
CCNc1nc2c(c(N3CC(=O)Nc4cc(OC)ccc43)n1)CCC2 | mouse | liver microsomes | – | – | – | 5.7
CCCN(C)Cc1cc(-c2[nH]c3cccc(F)c3c(=O)c2C)ccc1Cc1ccc(OC(F)(F)F)cc1 | mouse | liver microsomes | – | – | – | 3.47
O=C(Nc1ccc(Cl)c(Cl)c1)c1ccc(N2CCNCC2)c([N+](=O)[O-])c1 | CD-1 mouse | liver microsomes | 1 µM | pH 7.4 | – | > 110
NC[C@@H]1O[C@H](O[C@H]2[C@@H](O)[C@H](O[C@@H]3[C@@H](O)[C@H](N)C[C@H](N)[C@H]3O[C@H]3O[C@H](CO)[C@@H](O)[C@H](O)[C@H]3N)O[C@@H]2CO)[C@H](N)[C@@H](O)[C@@H]1O | mouse | liver microsomes | 25 µM | pH 7.4 | – | 143
CCOC(=O)C1=C(C)N/C(=C/c2ccn(-c3ccccc3C(F)(F)F)c2)C1=O | mouse | liver microsomes | 1 µM | – | – | 11
O=C(OC(C(F)(F)F)C(F)(F)F)N1Cc2ccc(OCCN3CCOCC3)cc2C1 | mouse | liver microsomes | – | – | – | 7
O=C1CCN(C(=O)Nc2ccc(F)c(Cl)c2)[C@H]2CCCC[C@@H]12 (relative stereo) | mouse | liver microsomes | – | – | – | > 32
O=S(=O)(Nc1cccc(-c2nnn[nH]2)c1)c1cc(C(F)(F)F)cc(C(F)(F)F)c1 | mouse | liver microsomes | – | – | – | 535
CCCC[S+]([O-])c1sc2nc(-c3cccs3)ccc2c1N (stereo not drawn) | female CD-1 mouse | liver S9 | 2 µM | pH 7.5 | – | 13
CCOC(=O)C1=C(C)N/C(=C/c2cc(C)n(-c3ccc(N(C)C)cc3)c2C)C1=O | mouse | liver microsomes | 1 µM | – | – | 31
CCCCOC(=O)NS(=O)(=O)c1sc(CC(C)C)cc1-c1ccc2c(c1)CCN(C(C)=O)C2 | mouse | liver microsomes | 1 µM | pH 7.4 | – | 2.9
CCOC(=O)C1=C(C)N/C(=C/c2cc(C)n(-c3cccc(OC)c3)c2C)C1=O | mouse | liver microsomes | 1 µM | – | – | 12
O=C(O)C1CCN(c2ncc(-c3ccc4c(c3)OCCCO4)s2)CC1 | mouse | liver microsomes | 1 µM | – | – | > 30
CCOC(=O)C1=C(C)N/C(=C/c2cc(C)n(-c3cccnc3)c2C)C1=O | mouse | liver microsomes | 1 µM | – | – | 21
CC[C@@H]1C=CC(=O)O[C@@H]1C[C@@H](O)[C@H](C)[C@H](O)[C@@H](C)Cc1ccc(F)cc1 | mouse | liver microsomes | – | – | – | 3
CCOC(=O)C1=C(C)N/C(=C/c2cc(C)n(-c3ccc(F)cc3F)c2C)C1=O | mouse | liver microsomes | 1 µM | – | – | 23
Cc1noc(C)c1-c1ccc2nc(C(=O)NC3CCN(C)CC3)nc(NCc3cccc(Cl)c3)c2c1 | mouse | liver microsomes | – | – | – | 28
